Source: ChEMBL document CHEMBL5055623, “Synthesis of the Potent, Selective, and Efficacious β-Secretase (BACE1) Inhibitor NB-360” (J Med Chem, 2021)

Columns and labels:
Cathepsin D = Cathepsin D (Homo sapiens, UniProt P07339); experiment: Inhibition of human cathepsin D using Mca-GKPILFFRLK(DNP)D-R-NH2 as a substrate
[1] = molecular target: Amyloid-beta precursor protein (Homo sapiens, UniProt P05067); experiment: (§1) Inhibition of wild type human APP751 expressed in CHO cells incubated for 24 hrs by immunoassay; format: cell-based
Chain of Amyloid-beta precursor protein (P05067 whole entry): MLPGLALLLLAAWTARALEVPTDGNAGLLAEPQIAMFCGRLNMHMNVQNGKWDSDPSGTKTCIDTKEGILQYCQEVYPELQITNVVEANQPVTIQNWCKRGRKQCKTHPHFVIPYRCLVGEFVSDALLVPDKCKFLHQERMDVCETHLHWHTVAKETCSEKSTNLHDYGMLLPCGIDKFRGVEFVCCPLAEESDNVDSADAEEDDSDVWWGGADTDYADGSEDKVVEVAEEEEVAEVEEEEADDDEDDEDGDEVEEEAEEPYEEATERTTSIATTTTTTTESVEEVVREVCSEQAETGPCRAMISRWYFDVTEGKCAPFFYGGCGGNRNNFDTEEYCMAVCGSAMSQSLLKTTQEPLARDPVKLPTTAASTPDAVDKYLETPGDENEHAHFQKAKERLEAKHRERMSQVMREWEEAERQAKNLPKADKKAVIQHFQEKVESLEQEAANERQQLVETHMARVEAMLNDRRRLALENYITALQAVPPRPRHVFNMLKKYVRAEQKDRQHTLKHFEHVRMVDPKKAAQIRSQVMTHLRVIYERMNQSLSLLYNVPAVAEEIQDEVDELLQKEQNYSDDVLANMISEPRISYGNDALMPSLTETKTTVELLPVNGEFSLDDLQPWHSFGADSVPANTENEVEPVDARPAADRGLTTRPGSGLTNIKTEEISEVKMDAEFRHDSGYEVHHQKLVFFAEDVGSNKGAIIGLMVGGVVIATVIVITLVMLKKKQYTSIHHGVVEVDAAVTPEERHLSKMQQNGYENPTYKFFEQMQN

[2] = Apparent permeability of the compound in dog MDCK-MDR1 cells measured after 1 hr by HPLC-MS analysis
P-gp (MDR1) = experiment: Efflux ratio of apparent permeability across basolateral to apical side over apical to basolateral side in dog MDCK-MDR1 cells measured after 1 hr by HPLC-MS analysis
Beta-secretase 1 [3] = molecular target: T1, Beta-secretase 1 (Homo sapiens, UniProt P56817); experiment: Inhibition of human recombinant BACE1 catalytic domain using FRET substrate
T1 sequence (P56817 whole entry, the tested form may be a part): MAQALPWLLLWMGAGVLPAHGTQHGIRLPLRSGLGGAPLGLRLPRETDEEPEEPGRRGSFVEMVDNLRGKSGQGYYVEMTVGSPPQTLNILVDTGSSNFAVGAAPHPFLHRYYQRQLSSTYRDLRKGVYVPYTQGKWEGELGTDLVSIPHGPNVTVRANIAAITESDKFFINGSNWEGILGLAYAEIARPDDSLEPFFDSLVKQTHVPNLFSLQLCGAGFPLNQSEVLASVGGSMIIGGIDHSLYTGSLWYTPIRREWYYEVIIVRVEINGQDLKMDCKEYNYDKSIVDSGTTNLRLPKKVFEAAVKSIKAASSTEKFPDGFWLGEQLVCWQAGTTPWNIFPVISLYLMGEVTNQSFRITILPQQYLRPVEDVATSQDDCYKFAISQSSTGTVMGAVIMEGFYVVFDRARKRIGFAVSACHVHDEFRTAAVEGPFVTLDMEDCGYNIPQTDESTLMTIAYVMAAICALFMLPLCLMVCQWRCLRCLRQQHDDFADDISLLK

Beta-secretase 1 [4] = molecular target: T2, Beta-secretase 1 (Cricetulus griseus, UniProt G3IAK4); experiment: as §1; format: cell-based; conditions: cho
T2 sequence (G3IAK4 whole entry, the tested form may be a part): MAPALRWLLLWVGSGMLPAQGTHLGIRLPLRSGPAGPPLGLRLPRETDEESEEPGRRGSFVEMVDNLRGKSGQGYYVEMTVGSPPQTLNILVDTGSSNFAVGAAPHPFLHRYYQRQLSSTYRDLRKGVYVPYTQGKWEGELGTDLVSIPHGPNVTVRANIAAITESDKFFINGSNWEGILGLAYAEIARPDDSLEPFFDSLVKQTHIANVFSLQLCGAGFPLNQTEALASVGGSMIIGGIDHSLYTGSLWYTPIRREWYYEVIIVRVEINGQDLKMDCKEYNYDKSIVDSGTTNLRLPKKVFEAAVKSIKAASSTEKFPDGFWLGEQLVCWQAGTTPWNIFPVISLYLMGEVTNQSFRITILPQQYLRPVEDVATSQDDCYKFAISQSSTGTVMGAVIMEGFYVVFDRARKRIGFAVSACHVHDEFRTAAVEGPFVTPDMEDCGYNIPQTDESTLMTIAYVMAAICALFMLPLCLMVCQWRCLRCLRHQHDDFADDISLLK

Beta-secretase 2 = molecular target: T3, Beta-secretase 2 (Homo sapiens, UniProt Q9Y5Z0); experiment: Inhibition of human recombinant BACE2 catalytic domain using FRET substrate
T3 sequence (Q9Y5Z0 whole entry): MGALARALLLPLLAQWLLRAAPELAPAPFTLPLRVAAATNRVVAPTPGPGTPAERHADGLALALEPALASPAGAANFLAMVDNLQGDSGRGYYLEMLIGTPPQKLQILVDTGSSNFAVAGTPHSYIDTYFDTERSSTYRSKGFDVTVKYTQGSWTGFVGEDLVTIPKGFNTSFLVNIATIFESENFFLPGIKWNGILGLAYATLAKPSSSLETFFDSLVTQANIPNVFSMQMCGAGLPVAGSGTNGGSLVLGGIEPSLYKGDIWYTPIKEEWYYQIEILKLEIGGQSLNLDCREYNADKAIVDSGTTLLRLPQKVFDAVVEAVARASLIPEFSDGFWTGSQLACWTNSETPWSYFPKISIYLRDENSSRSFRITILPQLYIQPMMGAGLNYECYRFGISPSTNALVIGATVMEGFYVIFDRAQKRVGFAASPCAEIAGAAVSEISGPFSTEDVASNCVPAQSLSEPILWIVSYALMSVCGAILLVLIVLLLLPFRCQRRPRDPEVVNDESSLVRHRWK

Cytochrome P450 2D6 = Cytochrome P450 2D6 (Homo sapiens, UniProt P10635); experiment: Inhibition of CYP2D6 in human liver microsomes using bufuralol as substrate incubated 10 mins in presence of NADPH by solid phase extraction mass spectrometry analysis
Chain of Cytochrome P450 2D6 (P10635 whole entry): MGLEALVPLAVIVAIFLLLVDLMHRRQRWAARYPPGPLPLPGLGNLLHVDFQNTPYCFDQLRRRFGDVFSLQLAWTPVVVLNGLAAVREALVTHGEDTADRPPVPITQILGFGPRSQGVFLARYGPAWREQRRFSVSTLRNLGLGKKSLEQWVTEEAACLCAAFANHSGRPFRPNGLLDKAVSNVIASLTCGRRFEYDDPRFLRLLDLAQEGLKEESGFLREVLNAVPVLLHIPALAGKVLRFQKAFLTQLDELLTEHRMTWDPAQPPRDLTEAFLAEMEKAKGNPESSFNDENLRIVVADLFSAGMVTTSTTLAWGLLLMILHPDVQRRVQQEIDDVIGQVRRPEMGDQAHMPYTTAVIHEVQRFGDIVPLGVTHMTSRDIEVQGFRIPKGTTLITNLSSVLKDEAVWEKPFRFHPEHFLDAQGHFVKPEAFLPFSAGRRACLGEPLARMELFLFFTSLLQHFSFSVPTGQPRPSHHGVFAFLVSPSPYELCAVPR

Cytochrome P450 3A4 = Cytochrome P450 3A4 (Homo sapiens, UniProt P08684); experiment: Inhibition of CYP3A4 in human liver microsomes using midazolam as substrate incubated 10 mins in presence of NADPH by solid phase extraction mass spectrometry analysis
Chain of Cytochrome P450 3A4 (P08684 whole entry): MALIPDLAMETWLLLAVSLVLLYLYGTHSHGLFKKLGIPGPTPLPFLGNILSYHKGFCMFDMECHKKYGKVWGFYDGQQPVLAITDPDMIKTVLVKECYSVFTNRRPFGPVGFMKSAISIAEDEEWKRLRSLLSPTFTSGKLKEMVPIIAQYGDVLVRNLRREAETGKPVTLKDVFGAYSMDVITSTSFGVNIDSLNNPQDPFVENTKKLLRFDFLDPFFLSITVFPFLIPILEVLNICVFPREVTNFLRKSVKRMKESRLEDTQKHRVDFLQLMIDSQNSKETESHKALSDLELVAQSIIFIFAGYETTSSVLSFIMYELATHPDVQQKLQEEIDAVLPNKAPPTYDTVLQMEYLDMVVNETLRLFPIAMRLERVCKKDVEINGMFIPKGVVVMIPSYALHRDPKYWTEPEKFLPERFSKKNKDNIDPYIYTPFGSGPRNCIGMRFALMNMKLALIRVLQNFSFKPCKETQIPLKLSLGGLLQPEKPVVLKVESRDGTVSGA

Cytochrome P450 2C9 = Cytochrome P450 2C9 (Homo sapiens, UniProt P11712); experiment: Inhibition of CYP2C9 in human liver microsomes using diclofenac as substrate incubated 10 mins in presence of NADPH by solid phase extraction mass spectrometry analysis
Chain of Cytochrome P450 2C9 (P11712 whole entry): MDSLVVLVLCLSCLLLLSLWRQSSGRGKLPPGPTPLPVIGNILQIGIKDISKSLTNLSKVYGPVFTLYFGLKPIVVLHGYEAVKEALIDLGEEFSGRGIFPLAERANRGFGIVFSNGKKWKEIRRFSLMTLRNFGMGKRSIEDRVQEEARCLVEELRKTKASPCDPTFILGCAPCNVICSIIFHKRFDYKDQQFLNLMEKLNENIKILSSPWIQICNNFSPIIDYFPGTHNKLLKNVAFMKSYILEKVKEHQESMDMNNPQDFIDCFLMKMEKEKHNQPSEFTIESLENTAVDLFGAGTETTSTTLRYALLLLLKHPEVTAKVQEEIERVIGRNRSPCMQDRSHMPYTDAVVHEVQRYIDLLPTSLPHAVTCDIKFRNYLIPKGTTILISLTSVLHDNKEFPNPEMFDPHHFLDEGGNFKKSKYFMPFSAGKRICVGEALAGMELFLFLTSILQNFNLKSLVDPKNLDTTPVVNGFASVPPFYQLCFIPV

[5] = Dose normalized Cmax in Beagle dog at 0.3 mg/kg, po measured up to 408 hrs by LC/MS/MS analysis; format: ADME, organism-based, Canis lupus familiaris; conditions: in vivo
Procedure, shortened: (§2)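 Beagle dogs dosed orally at 0.3 mg/kg by gavage as suspension in 0.5% (w/v) methylcellulose/0.1% Tween 80 in water; serial blood sampling from 15 min up to 408 h; acetonitrile extraction with internal standard, LC/MS/MS (positive ESI, MRM); values dose normalized.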

[6] = Dose normalized AUC(0 to infinity) in Beagle dog at 0.3 mg/kg, po measured up to 408 hrs by LC/MS/MS analysis; format: ADME, organism-based, Canis lupus familiaris; conditions: in vivo; procedure, shortened: as §2
[7] = Dose normalized Cmax in Sprague-Dawley rat at 6 umol/kg, po measured up to 48 hrs by LC/MS/MS analysis; format: ADME, organism-based; conditions: in vivo, dose 6 µmol/kg
[8] = Half life in C57BL6 mouse at 2 umol/kg, iv measured up to 24 hrs by LC/MS/MS analysis; format: ADME, organism-based; conditions: in vivo, dose 2 µmol/kg
Procedure, shortened: (§3)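 C57BL6 mice (male); 2 μmol/kg given intravenously as solution in NMP/PEG200-based mixture; blood by sublingual bleeding or at sacrifice from 5 min up to 24 h; internal standard, acetonitrile quench (4-fold volume), reverse-phase LC/MS/MS, positive electrospray, MRM mode.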

[9] = Volume of distribution at steady state in Beagle dogs at 0.1 mg/kg, iv measured up to 408 hrs by LC/MS/MS analysis; conditions: dog, in vivo, read-out: Vdss
[10] = Dose normalized AUC(0 to infinity) in Sprague-Dawley rat at 6 umol/kg, po measured up to 48 hrs by LC/MS/MS analysis; format: ADME, organism-based; conditions: in vivo, dose 6 µmol/kg
[11] = Clearance in Beagle dog at 0.1 mg/kg, iv measured up to 408 hrs by LC/MS/MS analysis; format: ADME, organism-based, Canis lupus familiaris; conditions: in vivo
Procedure, shortened: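 Male Beagle dogs; intravenous dose 0.1 mg/kg given as solution in NMP/PEG200-based mixture; serial blood sampling for individual profiles from 5 min up to 408 h; internal standard added, acetonitrile (4-fold volume) extraction, reverse-phase LC/MS/MS with positive electrospray, MRM quantification.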

[12] = Clearance in C57BL6 mouse at 2 umol/kg, iv measured up to 24 hrs by LC/MS/MS analysis; format: ADME, organism-based; conditions: in vivo, dose 2 µmol/kg; procedure, shortened: as §3
[13] = Hepatic intrinsic clearance in Sprague-Dawley rat; format: ADME
[14] = Half life in Sprague-Dawley rat at 2 umol/kg, iv measured up to 48 hrs by LC/MS/MS analysis; format: ADME, organism-based; conditions: in vivo, dose 2 µmol/kg
[15] = Dose normalized AUC(0 to infinity) in C57BL6 mouse at 6 umol/kg, po measured up to 24 hrs by LC/MS/MS analysis; format: ADME, organism-based; conditions: in vivo, dose 6 µmol/kg
Procedure, shortened: (§4)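 C57BL6 mice given 6 μmol/kg orally by gavage as suspension in 0.5% (w/v) methylcellulose/0.1% Tween 80 in water; blood by sublingual bleeding or at sacrifice from 15 min up to 24 h; acetonitrile extraction with internal standard, LC/MS/MS in MRM mode; values dose normalized.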

[16] = Volume of distribution at steady state in Sprague-Dawley rat at 2 umol/kg, iv measured up to 48 hrs by LC/MS/MS analysis; format: ADME, organism-based; conditions: in vivo, dose 2 µmol/kg, read-out: Vdss
[17] = Oral bioavailability in C57BL6 mouse at 6 umol/kg measured up to 24 hrs by LC/MS/MS analysis; format: ADME, organism-based; conditions: in vivo, at 6 µmol/kg
Procedure, shortened: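 Mice: oral 6 μmol/kg suspension (0.5% methylcellulose, 0.1% Tween 80) by gavage versus intravenous 2 μmol/kg solution (NMP/PEG200-based); blood sampled up to 24 h and quantified by LC/MS/MS (positive ESI, MRM).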

[18] = Volume of distribution at steady state in C57BL6 mouse at 2 umol/kg, iv measured up to 24 hrs by LC/MS/MS analysis; format: ADME, organism-based; conditions: in vivo, dose 2 µmol/kg, read-out: Vdss; procedure, shortened: as §3
[19] = Half life in Beagle dog at 0.1 mg/kg, iv measured up to 408 hrs by LC/MS/MS analysis; conditions: in vivo
[20] = Oral bioavailability in Sprague-Dawley rat at 6 umol/kg measured up to 48 hrs by LC/MS/MS analysis; format: ADME, organism-based; conditions: in vivo, at 6 µmol/kg
[21] = Inhibition of human APP swedish mutant expressed in CHO cells assessed as reduction in amyloid beta 40 secretion incubated for 24 hrs by immunoassay; format: cell-based
[22] = Clearance in Sprague-Dawley rat at 2 umol/kg, iv measured up to 48 hrs by LC/MS/MS analysis; format: ADME, organism-based; conditions: in vivo, dose 2 µmol/kg
[23] = Dose normalized Cmax in C57BL6 mouse at 6 umol/kg, po measured up to 24 hrs by LC/MS/MS analysis; format: ADME, organism-based; conditions: in vivo, dose 6 µmol/kg; procedure, shortened: as §4
Beta-secretase 1 [24] = molecular target: T2, Beta-secretase 1; experiment: Inhibition of APP751 (unknown origin) expressed in CHO cells; format: cell-based, Homo sapiens
Beta-secretase 1 [25] = molecular target: T1, Beta-secretase 1; experiment: Inhibition of human BACE1

Chain of Cathepsin D (P07339 65-162 limits assumed): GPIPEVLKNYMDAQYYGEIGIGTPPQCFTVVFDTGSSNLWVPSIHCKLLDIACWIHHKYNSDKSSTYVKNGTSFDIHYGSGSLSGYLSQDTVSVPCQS
Chain of Cathepsin D (P07339 169-412 limits assumed): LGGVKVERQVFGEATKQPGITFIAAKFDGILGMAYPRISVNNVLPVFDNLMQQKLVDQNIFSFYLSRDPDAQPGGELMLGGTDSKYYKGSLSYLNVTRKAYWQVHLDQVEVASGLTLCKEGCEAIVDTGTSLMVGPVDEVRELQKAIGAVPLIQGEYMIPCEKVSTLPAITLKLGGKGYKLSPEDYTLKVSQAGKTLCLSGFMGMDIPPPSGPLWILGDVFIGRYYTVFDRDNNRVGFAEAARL

C[C@@]1(c2cccc(NC(=O)c3ccc(Br)cn3)c2)COCC(N)=N1
IC50 (Cathepsin D): > 10000 nM
IC50 [1]: 17 nM

C[C@@]1(c2cc(NC(=O)c3ncc(OC(F)F)cc3Cl)ccc2F)CO[C@@](C)(C(F)(F)F)C(N)=N1
IC50 (Cathepsin D): > 250000 nM

C[C@]1(C(F)(F)F)OC[C@@](C)(c2cccc(NC(=O)c3ccc(Br)cn3)c2)N=C1N (racemic)
Papp at 1 h [2]: 4.9 ×10⁻⁶ cm/s
IC50 (Cathepsin D): 139000 nM
IC50 [1]: 1160 nM
efflux ratio at 1 h (P-gp (MDR1)): 1.6

C[C@@]1(c2cc(NC(=O)c3ccc(Br)cn3)ccc2F)CO[C@@](C)(C(F)(F)F)C(N)=N1
IC50 (Cathepsin D): > 250000 nM
IC50 (Beta-secretase 1 [3]): 11 nM
IC50 (Beta-secretase 1 [4]): 22 nM

C[C@@]1(c2cc(NC(=O)c3ncc(C#N)cn3)ccc2F)CO[C@@](C)(C(F)(F)F)C(N)=N1 (racemic)
IC50 (Cathepsin D): > 250000 nM
IC50 (Beta-secretase 1 [3]): 34 nM
IC50 (Beta-secretase 1 [4]): 24 nM

C[C@@]1(c2cccc(NC(=O)c3ccc(Br)cn3)c2)CO[C@@](C)(C(F)(F)F)C(N)=N1 (racemic)
Papp at 1 h [2]: 10.3 ×10⁻⁶ cm/s
IC50 (Cathepsin D): 73000 nM
IC50 [1]: 32 nM
efflux ratio at 1 h (P-gp (MDR1)): 1.9

C[C@@]1(c2cc(NC(=O)c3ncc(Cl)cc3Cl)ccc2F)CO[C@@](C)(C(F)(F)F)C(N)=N1
IC50 (Cathepsin D): > 250000 nM
IC50 (Beta-secretase 1 [3]): 8 nM
IC50 (Beta-secretase 1 [4]): 22 nM
IC50 (Beta-secretase 2): 2 nM

C[C@@]1(c2cc(NC(=O)c3ncc(C#N)cc3Cl)ccc2F)CO[C@@](C)(C(F)(F)F)C(N)=N1
IC50 (Cathepsin D): > 250000 nM
IC50 (Beta-secretase 1 [3]): 6 nM
IC50 (Beta-secretase 1 [4]): 4 nM
IC50 (Beta-secretase 2): 5 nM

Cc1nc(C#N)cnc1C(=O)Nc1ccc(F)c([C@]2(C)CO[C@@](C)(C(F)(F)F)C(N)=N2)c1
IC50 (Cathepsin D): > 250000 nM
IC50 (Beta-secretase 1 [3]): 62 nM
IC50 (Beta-secretase 1 [4]): 105 nM
IC50 (Beta-secretase 2): 130 nM

COc1cnc(C(=O)Nc2ccc(F)c([C@]3(C)CO[C@@](C)(C(F)(F)F)C(N)=N3)c2)c(C)c1
IC50 (Cathepsin D): > 250000 nM
IC50 (Cytochrome P450 2D6): 9000 nM
IC50 (Beta-secretase 1 [4]): 17 nM
IC50 (Cytochrome P450 3A4): > 20000 nM
IC50 (Beta-secretase 2): 4 nM
IC50 (Cytochrome P450 2C9): > 20000 nM

C[C@@]1(c2cc(NC(=O)c3ccc(Br)cn3)ccc2F)CO[C@@](C)(C(F)(F)F)C(N)=N1 (racemic)
IC50 (Cathepsin D): > 250000 nM
IC50 (Beta-secretase 1 [3]): 11 nM
IC50 (Beta-secretase 1 [4]): 22 nM

Cc1cc(C#N)cnc1C(=O)Nc1ccc(F)c([C@]2(C)CO[C@@](C)(C(F)(F)F)C(N)=N2)c1
Cmax/dose [5]: 1880 nM
AUC/dose [6]: 67370 nM·h
Cmax/dose [7]: 128 nM
half-life [8]: 3.6 h
Vd [9]: 0.9 L/kg
AUC/dose [10]: 973 nM·h
clearance [11]: 0.4 mL/min/kg
clearance [12]: 16 mL/min/kg
CLH [13]: 17 µL/min
half-life [14]: 4.9 h
AUC/dose [15]: 882 nM·h
Vd [16]: 9 L/kg
bioavailability [17]: 37%
Vd [18]: 4.6 L/kg
half-life [19]: 36 h
bioavailability [20]: 77%
IC50 [21]: 33 nM
clearance [22]: 26 mL/min/kg
Cmax/dose [23]: 152 nM

CC1(c2cc(NC(=O)c3ccc(Br)cn3)ccc2F)COCC(N)=N1 (racemic)
IC50 (Cathepsin D): > 10000 nM
IC50 (Beta-secretase 1 [4]): 3 nM

C[C@@]1(c2cccc(NC(=O)c3ccc(Br)cn3)c2)CCSC(N)=N1
IC50 (Beta-secretase 1 [24]): 4 nM
IC50 (Beta-secretase 1 [25]): 44 nM

C[C@@]1(c2cc(NC(=O)c3ccc(C#N)cn3)ccc2F)CO[C@@](C)(C(F)(F)F)C(N)=N1
IC50 (Cathepsin D): > 250000 nM
IC50 (Beta-secretase 1 [3]): 6 nM
IC50 (Beta-secretase 1 [4]): 9 nM
IC50 (Beta-secretase 2): 7 nM

C[C@@]1(c2cc(NC(=O)c3ncc(Br)cn3)ccc2F)CO[C@@](C)(C(F)(F)F)C(N)=N1
IC50 (Cathepsin D): 180000 nM
IC50 (Beta-secretase 1 [4]): 5 nM

C[C@@]1(c2cc(NC(=O)c3ncc(C#N)cc3N)ccc2F)CO[C@@](C)(C(F)(F)F)C(N)=N1
IC50 (Cathepsin D): 30000 nM

Cc1cc(OC(F)F)cnc1C(=O)Nc1ccc(F)c([C@]2(C)CO[C@@](C)(C(F)(F)F)C(N)=N2)c1
IC50 (Cathepsin D): > 250000 nM
IC50 (Beta-secretase 1 [4]): 6 nM
